Source: ChEMBL document CHEMBL1132497, “Synthesis and SAR of adatanserin: novel adamantyl aryl- and heteroarylpiperazines with dual serotonin 5-HT(1A) and 5-HT(2) activity as potential anxiolytic and antidepressant agents” (J Med Chem, 1999)

How the values were obtained:
[1] = target: T1, 5-hydroxytryptamine receptor 1A (Rattus norvegicus) (UniProt P19327); test: Inhibitory activity against 5-hydroxytryptamine 1A receptor of rat hippocampal tissue at 0.1 uM; conditions: Hippocampus
T1 sequence (whole entry): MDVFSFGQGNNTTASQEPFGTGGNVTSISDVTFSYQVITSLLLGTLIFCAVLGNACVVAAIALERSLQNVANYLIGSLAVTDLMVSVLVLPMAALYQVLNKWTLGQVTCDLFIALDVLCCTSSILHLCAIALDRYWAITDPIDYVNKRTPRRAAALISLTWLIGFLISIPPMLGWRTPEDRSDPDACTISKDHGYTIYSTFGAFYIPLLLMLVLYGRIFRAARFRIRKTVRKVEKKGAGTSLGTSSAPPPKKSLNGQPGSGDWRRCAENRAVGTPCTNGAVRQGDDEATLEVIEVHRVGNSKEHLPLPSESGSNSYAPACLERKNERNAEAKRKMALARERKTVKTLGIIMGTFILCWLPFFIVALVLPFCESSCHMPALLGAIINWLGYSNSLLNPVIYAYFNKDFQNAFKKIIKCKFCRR

Rattus norvegicus [2] = test: Antagonistic activity against […] induced serotonin syndrome against male Sprague-Dawley CD rats following ip administration of the compound; assay type: functional
Procedure, shortened: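 Rats were dosed ip with compound or vehicle (male Sprague–Dawley CD, 150–250 g, 8 per group), then challenged with 8-OH-DPAT 3 mg/kg ip. The six serotonin-syndrome behaviours were each rated 0–3 for a further 15 min. ED50 by nonlinear regression with inverse prediction.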

Rattus norvegicus [3] = test: Induction of serotonin syndrome against male Sprague-Dawley CD rats following ip administration of the compound; assay type: functional
Procedure, shortened: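 Male Sprague–Dawley CD rats (150–250 g), group-housed and acclimated 1 week, given compound or vehicle ip, 8 per group. Forepaw treading, head weaving, tremor, hindlimb abduction, flat body posture and Straub tail each rated 0–3 (maximum 18) over the first 15 min. ED50 by nonlinear regression with inverse prediction.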

Rattus norvegicus [4] = test: Antagonistic activity antagonist DOI induced head shakes against male Sprague-Dawley CD rats following ip administration of the compound; assay type: functional
Procedure, shortened: (§1)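 Male Sprague–Dawley CD rats (200–300 g), 8 per treatment, given compound or vehicle ip 30 min before quipazine 2.5 mg/kg ip or DOI 1.0 mg/kg ip. Rhythmic radial head shakes counted for 30 min after agonist. ED50 by nonlinear regression with inverse prediction.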

[5] = target: T2, 5-hydroxytryptamine receptor 1A (Rattus norvegicus, UniProt P19327); test: Inhibitory activity against 5-hydroxytryptamine 1A receptor of rat hippocampal tissue; assay type: tissue-based, Hippocampus
T2 sequence (P19327 whole entry): T1 sequence (whole entry)
Procedure, shortened: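 Rat hippocampal membranes from male Sprague–Dawley rats (150–250 g), preincubated 10 min at 37 °C to remove endogenous 5-HT. Used at 0.4–0.6 mg protein with 1.5–1.8 nM [3H]8-OH-DPAT and a range of drug concentrations, 10 min at 37 °C, in 50 mM Tris pH 7.7 with 0.1% ascorbate, 10 μM pargyline and 4 mM CaCl2. Nonspecific binding defined with 1 μM 5-HT. Filtration, scintillation counting. Ki from duplicate assays, 95% CI.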

[6] = target: Serotonin 2 (5-HT2) receptor (Rattus norvegicus, UniProt P30994+P08909+P14842); test: Inhibitory activity against rat cortical 5-hydroxytryptamine 2 receptor; assay type: protein assay
Procedure, shortened: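 Cortical membranes from male Sprague–Dawley rats, incubated 15 min at 37 °C in 50 mM Tris pH 7.6 with 1.0 nM [3H]ketanserin and a range of drug concentrations. Nonspecific binding defined with 100 μM methysergide. Run by filtration and counting.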

D(2) dopamine receptor = D(2) dopamine receptor (Rattus norvegicus, UniProt P61169); test: Inhibitory activity against rat limbic tissue Dopamine receptor D2; assay type: tissue-based, Limbic system
Chain of D(2) dopamine receptor (P61169 whole entry): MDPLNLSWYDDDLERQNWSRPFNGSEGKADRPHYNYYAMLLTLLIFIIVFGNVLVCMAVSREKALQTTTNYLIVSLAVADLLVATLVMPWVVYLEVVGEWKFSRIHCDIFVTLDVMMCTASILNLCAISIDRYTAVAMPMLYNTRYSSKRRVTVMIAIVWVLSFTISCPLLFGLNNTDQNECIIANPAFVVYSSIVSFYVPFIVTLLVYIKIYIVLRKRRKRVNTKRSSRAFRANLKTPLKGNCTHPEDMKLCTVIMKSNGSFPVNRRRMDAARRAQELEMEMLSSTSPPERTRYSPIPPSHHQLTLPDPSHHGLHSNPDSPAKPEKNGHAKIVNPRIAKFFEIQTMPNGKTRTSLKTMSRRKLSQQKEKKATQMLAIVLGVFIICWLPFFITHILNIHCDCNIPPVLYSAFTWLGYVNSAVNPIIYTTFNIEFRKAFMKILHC
Procedure, shortened: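 Rat limbic membranes, handled as in the 5-HT2 assay: 15 min at 37 °C, 50 mM Tris pH 7.6, drug concentration range. 30 nM ketanserin in all tubes to block 5-HT2 sites. Nonspecific binding defined with 10 μM sulpiride. Filtration and counting.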

Rattus norvegicus [7] = test: Antagonistic activity against quipazine induced head shakes against male Sprague-Dawley CD rats following ip administration of the compound; assay type: functional
Procedure, shortened: as §1

[8] = target: T2, 5-hydroxytryptamine receptor 1A; test: Antagonist activity against rat hippocampal tissue 5-hydroxytryptamine 1A receptor; assay type: functional, tissue-based, Hippocampus
[9] = target: T1, 5-hydroxytryptamine receptor 1A (Rattus norvegicus); test: Inhibitory activity against rat hippocampal tissue 5-hydroxytryptamine 1A receptor at 0.1 uM concentration; assay type: tissue-based; conditions: Hippocampus
[10] = target: D(2) dopamine receptor (Rattus norvegicus) (UniProt P61169); test: Inhibitory activity against rat limbic tissue Dopamine receptor D2 at 1 uM concentration; assay type: tissue-based; conditions: Limbic system
Chain of D(2) dopamine receptor (Rattus norvegicus) (P61169 whole entry): as above

[11] = target: D(2) dopamine receptor (Rattus norvegicus) (UniProt P61169); test: Inhibitory activity against Dopamine receptor D2 of rat limbic tissue at 1 uM; assay type: tissue-based; conditions: Limbic system
[12] = target: T1, 5-hydroxytryptamine receptor 1A (Rattus norvegicus); test: Inhibitory activity against rat hippocampal tissue 5-hydroxytryptamine 1A receptor at 1 uM concentration; assay type: tissue-based; conditions: Hippocampus

| SMILES | inhibition [1] | Ki [6] | Ki [8] | further results |
| --- | --- | --- | --- | --- |
| Cc1cccc(N2CCN(C[C@H](C)NC(=O)C34C[C@H]5C[C@@H](C3)C[C@@H](C4)C5)CC2)c1C | 0% |  |  |  |
| COc1ccccc1N1CCN(CCCNC(=O)C23C[C@H]4C[C@@H](C2)C[C@@H](C3)C4)CC1.Cl.Cl |  | 75 nM | 1 nM | ED50 (Rattus norvegicus [2]): 5.8 mg/kg; ED50 (Rattus norvegicus [3]): 9 mg/kg; ED50 (Rattus norvegicus [4]): 4.4 mg/kg; Ki (D(2) dopamine receptor): 200 nM; ED50 (Rattus norvegicus [7]): 4.5 mg/kg |
| O=C(OCCCN1CCN(c2cncc(Cl)n2)CC1)C12C[C@H]3C[C@@H](C1)C[C@@H](C2)C3 |  |  |  | inhibition [9]: 5% |
| O=C(OCCCN1CCN(c2ncccn2)CC1)C12CC3C[C@@H](C[C@H]1C3)C2 | 12% |  |  |  |
| COc1ccccc1N1CCN(CCNC(=O)CC23C[C@H]4C[C@@H](C2)C[C@](C)(C4)C3)CC1 |  |  | 11 nM | inhibition [10]: 70% |
| COc1ccccc1N1CCN(C(=O)NC23C[C@H]4C[C@@H](C2)C[C@@H](C3)C4)CC1 |  |  |  | inhibition [12]: 0% |
| COc1ccccc1N1CCN(CCNC(=O)NC23C[C@H]4C[C@@H](C2)C[C@@H](C3)C4)CC1 |  | 38 nM | 9 nM | inhibition [10]: 94% |
| O=C(N[C@@H](Cc1ccccc1)CN1CCN(c2ncccn2)CC1)C12C[C@H]3C[C@@H](C1)C[C@@H](C2)C3 |  | 1360 nM | 1 nM | Ki (D(2) dopamine receptor): 1690 nM |
| COc1ccccc1N1CCN(CCCNC(=O)NC23C[C@H]4C[C@@H](C2)C[C@@H](C3)C4)CC1.Cl.Cl |  | 348 nM | 1 nM | Ki (D(2) dopamine receptor): 176 nM |
| COc1ccccc1N1CCN(CCNC(=O)C23CC4C[C@@H](C[C@H]2C4)C3)CC1.Cl.Cl |  | 8.2 nM | 0.24 nM | inhibition [10]: 100% |

Further lines, with some results ahead:

| inhibition [1] | Ki [6] | Ki [8] | SMILES | further results |
| --- | --- | --- | --- | --- |
|  | 73 nM |  | Cl.Cl.O=C(NCCN1CCN(c2ncccn2)CC1)C12C[C@H]3C[C@@H](C1)C[C@@H](C2)C3 | ED50 (Rattus norvegicus [2]): 2.2 mg/kg; ED50 (Rattus norvegicus [3]): 12.9 mg/kg; ED50 (Rattus norvegicus [4]): 1.8 mg/kg; Ki [5]: 1 nM; Ki (D(2) dopamine receptor): 166 nM; ED50 (Rattus norvegicus [7]): 0.6 mg/kg |
| 0% |  |  | Cc1cccc(N2CCN(C[C@@H](C)NC(=O)C34C[C@H]5C[C@@H](C3)C[C@@H](C4)C5)CC2)c1C |  |
| 0% |  |  | C[C@@H](CN1CCN(Cc2ccccc2)CC1)NC(=O)C12C[C@H]3C[C@@H](C1)C[C@@H](C2)C3 |  |
|  |  | 4.4 nM | COc1ccccc1N1CCN(CCCNC(=O)CC23C[C@H]4C[C@@H](C2)C[C@](C)(C4)C3)CC1 | inhibition [10]: 79% |
| 69% |  |  | O=C(NCCCN1CCN(c2ncccn2)CC1)NC12CC3CC(CC1C3)C2 | inhibition [11]: 6% |
| 34% |  |  | O=C(NC12C[C@H]3C[C@@H](C1)C[C@@H](C2)C3)OCCN1CCN(c2ncccn2)CC1 |  |
|  | 43.5 nM | 3.3 nM | COc1ccccc1N1CCN(CCCNC(=O)C23CC4C[C@@H](C[C@H]2C4)C3)CC1.Cl.Cl | inhibition [10]: 72% |
|  | 1890 nM | 0.7 nM | Cl.Cl.O=C(N[C@@H](Cc1ccccc1)CN1CCN(Cc2ccccc2)CC1)C12C[C@H]3C[C@@H](C1)C[C@@H](C2)C3 | Ki (D(2) dopamine receptor): 3390 nM |
